Test results: ChEMBL document CHEMBL5058577, “EUbOPEN Chemogenomics Library 2 (Multiplex)” (2022)

Tested on: HEK-293T
Test: Multiplex assay against HEK293T
Assay type: toxicity, cell-based
Details: human
In short: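 Cells were classed with CellPathfinder machine-learning gating, first as Hoechst high-intensity objects or normal cells, then (normal cells) as healthy, pyknosed or fragmented nuclei, and finally (pyknosed cells) as mitotic or apoptotic. Staining of live cells at seeding used Hoechst33342, BioTracker Green Microtubule Cytoskeleton Dye, MitoTracker Red and Annexin V Alexa Fluor 680, with imaging on a CQ1 microscope at 37°C and 5% CO2 after compound addition. Tubulin, mitochondrial-mass and membrane-permeability phenotypes are per cents of healthy-nucleus cells.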

[1] = 12 h, 1 µM, compound concentration 1 uM, replicate 1
[2] = 12 h, 1 µM, compound concentration 1 uM, replicate 2
[3] = 12 h, 10 µM, compound concentration 10 uM, replicate 1
[4] = 12 h, 10 µM, compound concentration 10 uM, replicate 2
[5] = 24 h, 1 µM, compound concentration 1 uM, replicate 1
[6] = 24 h, 1 µM, compound concentration 1 uM, replicate 2
[7] = 24 h, 10 µM, compound concentration 10 uM, replicate 1
[8] = 24 h, 10 µM, compound concentration 10 uM, replicate 2
[9] = 48 h, 1 µM, compound concentration 1 uM, replicate 1
[10] = 48 h, 1 µM, compound concentration 1 uM, replicate 2
[11] = 48 h, 10 µM, compound concentration 10 uM, replicate 1
[12] = 48 h, 10 µM, compound concentration 10 uM, replicate 2

Cc1ccc(OCC(O)C(C)NC(C)C)c2c1CCC2.Cl (stereo not given)
Population Apoptotic (%) [1]: 34% | Population Fragmented Nuclei (%) [1]: 6% | Population Healthy Nuclei (%) [1]: 81% | Population Hoechst High Intensity Objects (%) [1]: 5% | Population Membrane Permeable-Phenotype (%) [1]: 0% | Population Mitochondria Different-Phenotype (%) [1]: 54% | Population Mitotic Cells (%) [1]: 65% | Population Normal (%) [1]: 94% | Population Pyknosed Nuclei (%) [1]: 12% | Population Tubulin-Different-Phenotype (%) [1]: 40% | Total Cell Count [1]: 409 | Population Apoptotic (%) [2]: 45% | Population Fragmented Nuclei (%) [2]: 5% | Population Healthy Nuclei (%) [2]: 84% | Population Mitochondria Different-Phenotype (%) [2]: 65% | Population Mitotic Cells (%) [2]: 54% | Population Pyknosed Nuclei (%) [2]: 10% | Population Tubulin-Different-Phenotype (%) [2]: 22% | Total Cell Count [2]: 360 | Population Apoptotic (%) [3]: 43% | Population Fragmented Nuclei (%) [3]: 7% | Population Healthy Nuclei (%) [3]: 67% | Population Hoechst High Intensity Objects (%) [3]: 3% | Population Membrane Permeable-Phenotype (%) [3]: 0% | Population Mitochondria Different-Phenotype (%) [3]: 66% | Population Mitotic Cells (%) [3]: 56% | Population Normal (%) [3]: 96% | Population Pyknosed Nuclei (%) [3]: 25% | Population Tubulin-Different-Phenotype (%) [3]: 61% | Total Cell Count [3]: 247 | Population Fragmented Nuclei (%) [4]: 9% | Population Healthy Nuclei (%) [4]: 76% | Population Hoechst High Intensity Objects (%) [4]: 18% | Population Mitochondria Different-Phenotype (%) [4]: 79% | Population Normal (%) [4]: 81% | Population Pyknosed Nuclei (%) [4]: 14% | Population Tubulin-Different-Phenotype (%) [4]: 59% | Total Cell Count [4]: 323 | Population Apoptotic (%) [5]: 35% | Population Fragmented Nuclei (%) [5]: 6% | Population Healthy Nuclei (%) [5]: 80% | Population Hoechst High Intensity Objects (%) [5]: 3% | Population Membrane Permeable-Phenotype (%) [5]: 0% | Population Mitochondria Different-Phenotype (%) [5]: 38% | Population Mitotic Cells (%) [5]: 64% | Population Normal (%) [5]: 96% | Population Pyknosed Nuclei (%) [5]: 12% | Population Tubulin-Different-Phenotype (%) [5]: 25% | Total Cell Count [5]: 548 | Population Apoptotic (%) [6]: 28% | Population Fragmented Nuclei (%) [6]: 7% | Population Healthy Nuclei (%) [6]: 83% | Population Hoechst High Intensity Objects (%) [6]: 4% | Population Mitochondria Different-Phenotype (%) [6]: 45% | Population Mitotic Cells (%) [6]: 71% | Population Normal (%) [6]: 95% | Population Pyknosed Nuclei (%) [6]: 9% | Population Tubulin-Different-Phenotype (%) [6]: 17% | Total Cell Count [6]: 444 | Population Apoptotic (%) [7]: 46% | Population Fragmented Nuclei (%) [7]: 11% | Population Healthy Nuclei (%) [7]: 71% | Population Hoechst High Intensity Objects (%) [7]: 5% | Population Membrane Permeable-Phenotype (%) [7]: 1% | Population Mitochondria Different-Phenotype (%) [7]: 53% | Population Mitotic Cells (%) [7]: 53% | Population Normal (%) [7]: 94% | Population Pyknosed Nuclei (%) [7]: 17% | Population Tubulin-Different-Phenotype (%) [7]: 47% | Total Cell Count [7]: 334 | Population Apoptotic (%) [8]: 50% | Population Fragmented Nuclei (%) [8]: 9% | Population Healthy Nuclei (%) [8]: 78% | Population Hoechst High Intensity Objects (%) [8]: 11% | Population Membrane Permeable-Phenotype (%) [8]: 0% | Population Mitochondria Different-Phenotype (%) [8]: 60% | Population Mitotic Cells (%) [8]: 50% | Population Normal (%) [8]: 88% | Population Pyknosed Nuclei (%) [8]: 11% | Total Cell Count [8]: 399 | Population Apoptotic (%) [9]: 24% | Population Fragmented Nuclei (%) [9]: 12% | Population Healthy Nuclei (%) [9]: 79% | Population Hoechst High Intensity Objects (%) [9]: 3% | Population Membrane Permeable-Phenotype (%) [9]: 0% | Population Mitochondria Different-Phenotype (%) [9]: 28% | Population Mitotic Cells (%) [9]: 75% | Population Normal (%) [9]: 96% | Population Pyknosed Nuclei (%) [9]: 8% | Population Tubulin-Different-Phenotype (%) [9]: 14% | Total Cell Count [9]: 804 | Population Apoptotic (%) [10]: 26% | Population Fragmented Nuclei (%) [10]: 11% | Population Healthy Nuclei (%) [10]: 81% | Population Hoechst High Intensity Objects (%) [10]: 1% | Population Mitochondria Different-Phenotype (%) [10]: 27% | Population Mitotic Cells (%) [10]: 73% | Population Normal (%) [10]: 98% | Population Pyknosed Nuclei (%) [10]: 7% | Total Cell Count [10]: 660 | Population Apoptotic (%) [11]: 40% | Population Fragmented Nuclei (%) [11]: 10% | Population Healthy Nuclei (%) [11]: 74% | Population Hoechst High Intensity Objects (%) [11]: 5% | Population Membrane Permeable-Phenotype (%) [11]: 0% | Population Mitochondria Different-Phenotype (%) [11]: 48% | Population Mitotic Cells (%) [11]: 59% | Population Normal (%) [11]: 94% | Population Pyknosed Nuclei (%) [11]: 14% | Population Tubulin-Different-Phenotype (%) [11]: 43% | Total Cell Count [11]: 435 | Population Apoptotic (%) [12]: 34% | Population Fragmented Nuclei (%) [12]: 11% | Population Healthy Nuclei (%) [12]: 80% | Population Membrane Permeable-Phenotype (%) [12]: 1% | Population Mitochondria Different-Phenotype (%) [12]: 39% | Population Mitotic Cells (%) [12]: 66% | Population Pyknosed Nuclei (%) [12]: 8% | Population Tubulin-Different-Phenotype (%) [12]: 41% | Total Cell Count [12]: 611
